ChEMBL document CHEMBL3758120, “Synthesis and Mechanism Studies of 1,3-Benzoazolyl Substituted Pyrrolo[2,3-b]pyrazine Derivatives as Nonintercalative Topoisomerase II Catalytic Inhibitors” (J Med Chem, 2016)
Active and inactive are the calls of the source. The rule behind the calls is not given here.

Columns and labels:
[1] = tested on: HEK293; test: Cytotoxicity against HEK293 cells after 48 hrs by MTT assay; format: cell-based; details: Homo sapiens, HEK293, 48 h
[2] = tested on: HeLa; test: Antiproliferative activity against human HeLa cells after 48 hrs by MTT assay; format: functional, cell-based
Method in brief: (§1)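 Cells seeded at 5000 per well and left overnight, then exposed to increasing concentrations (0-50 μM) for 48 h. […] HL-60/MX2 is a mitoxantrone-selected HL-60 derivative with reduced Topo IIα/β.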

[3] = Antiproliferative activity against human MDA-MB-201 cells after 48 hrs by MTT assay; format: functional, cell-based; method in brief: as §1
[4] = biological target: T1, DNA topoisomerase 2-alpha (Homo sapiens, UniProt P11388); test: Inhibition of purified human topoisomerase 2-mediated relaxation of supercoiled pBR322 DNA at 20 uM incubated for 30 mins by agarose gel electrophoresis
T1 sequence (P11388 whole entry): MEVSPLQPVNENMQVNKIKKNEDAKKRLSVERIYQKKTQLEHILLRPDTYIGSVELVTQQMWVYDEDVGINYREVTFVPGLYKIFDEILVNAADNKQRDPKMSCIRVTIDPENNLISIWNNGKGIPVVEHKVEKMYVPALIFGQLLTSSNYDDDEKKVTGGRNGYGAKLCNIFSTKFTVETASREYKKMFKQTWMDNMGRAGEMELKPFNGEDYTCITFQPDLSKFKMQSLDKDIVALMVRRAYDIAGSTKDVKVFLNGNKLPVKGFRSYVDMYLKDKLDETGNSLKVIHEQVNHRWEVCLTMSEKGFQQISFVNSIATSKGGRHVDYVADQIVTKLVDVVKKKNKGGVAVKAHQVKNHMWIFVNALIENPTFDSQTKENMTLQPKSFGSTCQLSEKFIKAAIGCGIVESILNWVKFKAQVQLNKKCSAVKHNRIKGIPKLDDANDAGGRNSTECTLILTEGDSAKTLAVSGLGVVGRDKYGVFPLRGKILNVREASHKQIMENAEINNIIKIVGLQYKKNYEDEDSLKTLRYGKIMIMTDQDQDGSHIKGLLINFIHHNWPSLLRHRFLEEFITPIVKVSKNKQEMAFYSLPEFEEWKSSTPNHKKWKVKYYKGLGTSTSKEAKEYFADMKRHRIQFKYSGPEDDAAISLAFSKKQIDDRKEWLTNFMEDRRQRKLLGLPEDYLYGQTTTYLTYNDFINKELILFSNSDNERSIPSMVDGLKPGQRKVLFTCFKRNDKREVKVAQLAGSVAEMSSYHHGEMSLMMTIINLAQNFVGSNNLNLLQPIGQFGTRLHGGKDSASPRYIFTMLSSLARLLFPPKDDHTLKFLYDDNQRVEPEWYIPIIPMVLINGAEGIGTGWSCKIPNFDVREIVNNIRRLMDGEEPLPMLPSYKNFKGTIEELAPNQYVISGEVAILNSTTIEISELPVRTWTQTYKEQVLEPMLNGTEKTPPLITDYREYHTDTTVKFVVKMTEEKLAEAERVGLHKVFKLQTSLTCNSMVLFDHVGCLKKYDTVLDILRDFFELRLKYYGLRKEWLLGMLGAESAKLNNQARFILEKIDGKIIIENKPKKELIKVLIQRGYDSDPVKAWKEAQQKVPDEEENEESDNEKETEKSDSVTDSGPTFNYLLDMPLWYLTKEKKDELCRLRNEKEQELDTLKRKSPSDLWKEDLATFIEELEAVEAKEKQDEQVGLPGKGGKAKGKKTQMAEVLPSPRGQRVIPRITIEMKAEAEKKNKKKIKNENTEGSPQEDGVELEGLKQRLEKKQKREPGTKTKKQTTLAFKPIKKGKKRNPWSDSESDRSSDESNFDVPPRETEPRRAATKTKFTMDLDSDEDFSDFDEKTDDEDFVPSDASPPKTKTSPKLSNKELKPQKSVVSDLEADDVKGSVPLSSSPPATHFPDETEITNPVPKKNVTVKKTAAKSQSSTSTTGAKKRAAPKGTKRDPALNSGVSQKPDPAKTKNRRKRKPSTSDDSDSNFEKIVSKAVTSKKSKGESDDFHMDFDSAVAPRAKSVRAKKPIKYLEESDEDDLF
Method in brief: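 Reactions contained 0.2 μg supercoiled pBR322 in 50 mM Tris-HCl pH 8.0, 150 mM NaCl, 10 mM MgCl2, 0.5 mM DTT, 30 μg/ml BSA, normally 2 mM ATP (1, 2 or 4 mM in ATP-competition runs). Started with 1 U human Topo II, 30 min at 37 °C, stopped with sarcosyl buffer, run on 1% agarose 1.5 h at 75 V, gel-stained and imaged under UV.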

[5] = tested on: HL-60; test: Induction of apoptosis in human HL60 cells assessed as early apoptotic cells at 0.5 uM after 12 hrs by annexin V-FITC/propidium iodide staining-based flow cytometric analysis (reference value: 0.38 to 0.55%); format: functional
Method in brief: (§2)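 HL-60 cells at 5.0 × 10^5 cells/ml treated for 12 h (0.5–2 μM) or 24 h (0.25–1 μM), washed twice in cold PBS, resuspended in binding buffer, stained with annexin V-FITC and propidium iodide for 15 min in the dark, analysed by flow cytometry within 1 h; quadrants define live, early and late apoptotic cells. Three repeats.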

[6] = tested on: HL-60; test: Induction of apoptosis in human HL60 cells assessed as dead cells at 2 uM after 12 hrs by annexin V-FITC/propidium iodide staining-based flow cytometric analysis (reference value: 0.12 to 0.15%); format: functional
[7] = Antiproliferative activity against human HL60 cells after 48 hrs by MTT assay; format: functional, cell-based; details: HL-60, 48 h; method in brief: as §1
[8] = tested on: HL-60; test: Induction of apoptosis in human HL60 cells assessed as dead cells at 0.25 uM after 24 hrs by annexin V-FITC/propidium iodide staining-based flow cytometric analysis (reference value: 0.12%); format: functional
[9] = tested on: HL-60; test: Induction of apoptosis in human HL60 cells assessed as early apoptotic cells at 2 uM after 12 hrs by annexin V-FITC/propidium iodide staining-based flow cytometric analysis (reference value: 0.38 to 0.55%); format: functional; method in brief: as §2
[10] = tested on: HL-60; test: Induction of apoptosis in human HL60 cells assessed as early apoptotic cells at 1 uM after 12 hrs by annexin V-FITC/propidium iodide staining-based flow cytometric analysis (reference value: 0.38 to 0.55%); format: functional; method in brief: as §2
[11] = biological target: T1, DNA topoisomerase 2-alpha; test: Inhibition of purified human topoisomerase 2 using supercoiled pBR322 DNA as substrate assessed as linear DNA formation at 20 uM incubated for 6 mins by agarose gel electrophoresis
Method in brief: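 Human Topo II (6 units) with 0.1 μg supercoiled pBR322 in 50 mM Tris-HCl pH 8.0, 150 mM NaCl, 10 mM MgCl2, 2 mM ATP, 0.5 mM DTT, 30 μg/ml BSA; compounds at 20 μM, etoposide 100 μM. After 6 min at 37 °C, complexes trapped with SDS then EDTA, proteinase K 30 min at 45 °C, heated 72 °C 2 min, run on 1% agarose; linear DNA scored. Antagonism tested by compound pretreatment before etoposide.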

[12] = tested on: HL-60; test: Induction of apoptosis in human HL60 cells assessed as late apoptotic cells at 1 uM after 24 hrs by annexin V-FITC/propidium iodide staining-based flow cytometric analysis (reference value: 1.64%); format: functional; method in brief: as §2
[13] = tested on: HL-60; test: Induction of apoptosis in human HL60 cells assessed as dead cells at 1 uM after 12 hrs by annexin V-FITC/propidium iodide staining-based flow cytometric analysis (reference value: 0.12 to 0.15%); format: functional
[14] = tested on: HL-60; test: Induction of apoptosis in human HL60 cells assessed as dead cells at 1 uM after 24 hrs by annexin V-FITC/propidium iodide staining-based flow cytometric analysis (reference value: 0.12%); format: functional
[15] = tested on: HL-60; test: Induction of apoptosis in human HL60 cells assessed as late apoptotic cells at 2 uM after 12 hrs by annexin V-FITC/propidium iodide staining-based flow cytometric analysis (reference value: 0.17 to 0.18%); format: functional; method in brief: as §2
[16] = biological target: T2, DNA topoisomerase 1 (Homo sapiens) (UniProt P11387); test: Inhibition of recombinant human topoisomerase 1-mediated relaxation of supercoiled pBR322 DNA at 50 uM incubated for 30 mins by agarose gel electrophoresis
T2 sequence (whole entry): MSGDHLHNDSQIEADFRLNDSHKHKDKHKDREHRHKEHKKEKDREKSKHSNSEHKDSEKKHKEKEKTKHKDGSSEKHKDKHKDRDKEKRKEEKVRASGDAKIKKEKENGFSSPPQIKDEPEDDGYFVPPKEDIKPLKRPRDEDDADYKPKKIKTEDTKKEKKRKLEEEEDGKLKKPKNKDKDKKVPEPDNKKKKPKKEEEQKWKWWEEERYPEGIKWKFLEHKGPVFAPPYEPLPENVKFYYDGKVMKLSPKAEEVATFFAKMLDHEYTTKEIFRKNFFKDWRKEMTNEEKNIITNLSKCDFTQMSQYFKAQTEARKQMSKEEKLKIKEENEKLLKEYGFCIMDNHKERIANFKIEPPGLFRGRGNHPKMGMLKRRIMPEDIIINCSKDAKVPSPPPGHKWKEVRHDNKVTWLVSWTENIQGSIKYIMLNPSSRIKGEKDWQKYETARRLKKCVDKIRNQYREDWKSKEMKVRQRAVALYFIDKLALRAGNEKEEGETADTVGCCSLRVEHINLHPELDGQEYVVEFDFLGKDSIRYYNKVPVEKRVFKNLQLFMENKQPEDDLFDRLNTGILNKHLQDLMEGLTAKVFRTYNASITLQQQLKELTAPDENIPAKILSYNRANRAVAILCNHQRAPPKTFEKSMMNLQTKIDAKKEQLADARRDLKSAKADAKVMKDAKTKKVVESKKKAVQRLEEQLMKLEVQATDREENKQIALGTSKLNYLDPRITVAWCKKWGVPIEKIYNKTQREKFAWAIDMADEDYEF
Method in brief: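 Supercoiled pBR322 relaxed by Topo I with compound, incubated 30 min at 37 °C, stopped with 1% SDS dye, run on 1% agarose 1 h at 90 V in TAE, stained and imaged under UV; camptothecin as reference.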

[17] = tested on: HL-60; test: Induction of apoptosis in human HL60 cells assessed as viable cells at 0.25 uM after 24 hrs by annexin V-FITC/propidium iodide staining-based flow cytometric analysis (reference value: 97.75%); format: functional; details: HL-60, 24 h, read-out: Activity; method in brief: as §2
[18] = tested on: HL-60; test: Induction of apoptosis in human HL60 cells assessed as viable cells at 0.5 uM after 24 hrs by annexin V-FITC/propidium iodide staining-based flow cytometric analysis (reference value: 97.75%); format: functional; details: HL-60, 24 h, read-out: Activity; method in brief: as §2
[19] = tested on: A549; test: Antiproliferative activity against human A549 cells after 48 hrs by MTT assay; format: functional, cell-based; details: A549, 48 h; method in brief: as §1

Q: What does the source list for `CN(C)CCCCn1c(N)c(-c2nc3ccccc3[nH]2)c2nc(C#N)c(C#N)nc21`?
A: IC50 [1]: 4.16 µM; IC50 [2]: 11.2 µM; IC50 [3]: 0.53 µM; inhibition [4]: Active; Activity [5]: 0.46%; Activity [6]: 1.96%; IC50 [7]: 0.43 µM; Activity [8]: 0.03%; Activity [9]: 5.8%; Activity [10]: 0.82%; inhibition [11]: inactive; Activity [12]: 90.51%; Activity [13]: 0.11%; Activity [14]: 8.31%; Activity [15]: 64.15%; inhibition [16]: inactive; viability at 0.25 µM [17]: 99%; viability at 0.5 µM [18]: 13.9%; IC50 [19]: 8.24 µM

Q: For `CCN(CC)CCCCn1c(N)c(-c2nc3ccccc3[nH]2)c2nc(C#N)c(C#N)nc21`, which IC50 [1] is on record?
A: The IC50 was 5.37 µM.

Q: And the IC50 [2]?
A: Its IC50 is 10.1 µM.

Q: And the IC50 [3]?
A: Its IC50 is 0.64 µM.

Q: And the inhibition [4]?
A: The inhibition was “Active”.

Q: And the Activity [5]?
A: The Activity was 0.35%.

Q: What about the Activity [6] of the same molecule?
A: The Activity was 1.36%.

Q: What about the IC50 [7] of the same molecule?
A: The IC50 was 0.46 µM.

Q: What about the Activity [8] of the same molecule?
A: Its Activity is 0.07%.

Q: And the Activity [9]?
A: Its Activity is 6.62%.

Q: What about the Activity [10] of the same molecule?
A: Its Activity is 1.39%.

Q: And the inhibition [11]?
A: The inhibition was “inactive”.

Q: And the Activity [12]?
A: The Activity was 45.05%.

Q: And the Activity [13]?
A: The Activity was 0.25%.

Q: What about the Activity [14] of the same molecule?
A: The Activity was 12.63%.

Q: And the Activity [15]?
A: Its Activity is 46.73%.

Q: What about the inhibition [16] of the same molecule?
A: The inhibition was “inactive”.

Q: What about the viability at 0.25 µM [17] of the same molecule?
A: Its viability at 0.25 µM is 99.2%.

Q: What about the viability at 0.5 µM [18] of the same molecule?
A: Its viability at 0.5 µM is 78.7%.

Q: What about the IC50 [19] of the same molecule?
A: The IC50 was 5.75 µM.
